Results published in ChEMBL document CHEMBL4725347, “Discovery of a Monoiodo Aza-BODIPY Near-Infrared Photosensitizer: in vitro and in vivo Evaluation for Photodynamic Therapy” (J Med Chem, 2020).
Activity calls are given as the source filed them. The calls are words filed in the database; no cut-off is given here.

Experiments:
HeLa [1] = assay: Induction of apoptosis in human HeLa cells assessed as early apoptotic cells at 200 nM preincubated for 3 hrs followed by 27 J/cm2 light irradiation and measured after 24 hrs by Annexin-V-FITC/propidium iodide staining based flow cytometry (reference value: 0.54%); type: functional
Method in brief: (§1)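 HeLa cells in six-well plates were exposed to compound for 3 h, irradiated (λ > 590 nm), and incubated 24 h at 37 °C. Cells were then harvested, washed with PBS, and stained with annexin V-FITC/PI for 20 min at room temperature before immediate flow cytometry. Untreated, unirradiated cells served as control.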

HeLa [2] = assay: Induction of apoptosis in human HeLa cells assessed as late apoptotic cells at 200 nM preincubated for 3 hrs followed by 27 J/cm2 light irradiation and measured after 24 hrs by Annexin-V-FITC/propidium iodide staining based flow cytometry (reference value: 5.92%); type: functional; method in brief: as §1
[3] = Stability of the compound in acetonitrile assessed as compound degradation under dark condition; type: physicochemical
[4] = Drug uptake in Balb/c nu/nu mouse xenografted with human HeLa cells at 2 mg/kg, iv measured over 10 hrs by fluorescence imaging analysis; type: ADME, organism-based; details: in vivo
Method in brief: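 Female Balb/c nu/nu mice bore subcutaneous HeLa tumors (5×10^6 cells, right back) and received 2 mg/kg via tail vein. Living mice were imaged under isoflurane at time points (ex 680/em 720 nm, 1 s exposure). At set times mice were euthanized and heart, liver, spleen, lungs, kidneys and tumor imaged ex vivo; ROI quantified, mean ± SD, n = 3.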

HeLa [5] = assay: Induction of reactive oxygen species generation in human HeLa cells at 0.004 to 2.5 uM incubated for 3 hrs prior to H2DCFDA addition for 20 mins followed by 54 J/cm2 light irradiation by microplate reader analysis; type: functional, cell-based; details: dose microM 0.004-2.5, time 3.0 hrs
Method in brief: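 HeLa cells were exposed to 0.004, 0.02, 0.10, 0.5 or 2.5 μM for 3 h, washed, and loaded with H2DCFDA 10 μM in PBS for 20 min at 37 °C. After washing, cells in PBS were irradiated with 54 J/cm² (λ > 590 nm) or kept dark. Fluorescence was read by confocal microscopy and by plate reader (ex 485/em 538 nm).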

MCF7 = assay: Phototoxicity against human MCF7 cells assessed as reduction in cell viability preincubated for 3 hrs followed by 54 J/cm2 light irradiation and measured after 24 hrs by MTT assay; type: functional, cell-based; details: MCF7, light or radiation study
Method in brief: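 PS formulated in PBS containing Cremophor EL/1,2-propanediol (10:3, v:v) after THF removal, filtered, with concentration confirmed by UV-Vis. Cells were grown in DMEM with 10% FBS and seeded at 3×10^3 per well overnight. They were incubated with PS for 3 h, irradiated at λ > 590 nm, kept 24 h at 37 °C, then given MTT (0.5 mg/mL, 4 h) with DMSO solubilization and A490 read-out.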

In the case of `COc1ccc(C2=[N+]3C(=Nc4c(-c5ccccc5)cc(-c5ccc(OC)cc5)n4[B-]3(F)F)C(c3ccccc3)=C2I)cc1`, the Activity (HeLa [1]) is reported as 20.46%, the Activity (HeLa [2]) is reported as 14.98% and the Stabilty [3] is reported as “Unstable”. The Drug uptake [4] was “Not Active”, the Activity (HeLa [5]) was “Active” and the IC50 (MCF7) was 100 nM.
